Measured values published in ChEMBL document CHEMBL1949592, “Synthesis and antiviral activity of 2'-deoxy-2'-fluoro-2'-C-methyl-7-deazapurine nucleosides, their phosphoramidate prodrugs and 5'-triphosphates” (Bioorg Med Chem Lett, 2011).
The source made the active and inactive calls. No cut-off for these calls is given here.

Experiments:
Huh-7 = test: (§1) Cytotoxicity against human HuH7 cells assessed as reduction of 50% rRNA level after 96 hrs; type: cell-based; conditions: huh-7, 96 h
Method in brief: (§2)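 Huh-7 cells carrying the HCV replicon were exposed to compound for 96 h. Toxicity was read as a fall in cellular rRNA.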

Hepatitis C virus = test: Antiviral activity against Hepatitis C virus infected in human HuH7 cells assessed as decrease in viral RNA level after 96 hrs by RT-PCR; type: functional, organism-based, Hepacivirus hominis; conditions: Huh-7, 96 h
Vero = test: Cytotoxicity against african green monkey Vero cells after 3 days by hemocytometer analysis; type: cell-based; conditions: Chlorocebus sabaeus, 72 h
CCRF-CEM = test: Cytotoxicity against human CEM cells after 6 days by trypan blue exclusion method; type: cell-based; conditions: 144 h
PBMC = test: Cytotoxicity against human PBMC after 6 days by trypan blue exclusion method; type: cell-based; conditions: 144 h
[1] = tested on: Human immunodeficiency virus 1; test: Antiviral activity against HIV1 LAV1 infected in PHA-stimulated human PBMC assessed as reduction in RT activity after 6 days by micromethod-based beta scintillation counting; type: functional, organism-based; conditions: Human immunodeficiency virus 1, LAV1, 144 h
HepG2 = test: Cytotoxicity against human HepG2 cells by neutral red dye uptake assay; type: cell-based
Hepatitis B virus = test: Antiviral activity against wild type Hepatitis B virus infected in hepatocytes; type: functional, organism-based; conditions: Hepatocyte
[2] = as §1; type: cell-based, Huh-7; conditions: HuH7 cells; method in brief: as §2

| SMILES | CC50 (Huh-7) [µM] | EC50 (Hepatitis C virus) [µM] | IC50 (Vero) [µM] | IC50 (CCRF-CEM) [µM] | IC50 (PBMC) [µM] | EC50 [1] [µM] | EC90 (Hepatitis C virus) [µM] | EC90 [1] [µM] | Activity (HepG2) | Activity (Hepatitis B virus) | CC50 at 96 h [2] [µM] |
| --- | --- | --- | --- | --- | --- | --- | --- | --- | --- | --- | --- |
| C[C@@]1(F)[C@H](O)[C@@H](CO)O[C@@H]1n1cc(Br)c2c(N)ncnc21 | > 10 | < 10 | 71.1 | 76 | 89.1 | ≥ 100 | – | – | – | – | – |
| Cc1cn([C@H]2C[C@H](N=[N+]=[N-])[C@@H](CO)O2)c(=O)[nH]c1=O [ZIDOVUDINE] | > 10 | > 10 | – | – | > 100 | 0.0033 | > 10 | 0.028 | – | – | – |
| C=Cc1cn([C@H]2O[C@H](CO)[C@@H](O)[C@@]2(C)F)c2ncnc(N)c12 | 8.3 | 5.6 | 14.6 | 16 | 21 | 35.5 | 18.4 | 65.2 | – | – | – |
| C[C@@]1(F)[C@H](O)[C@@H](CO)O[C@@H]1n1cc(Cl)c2c(N)ncnc21 | – | < 10 | > 100 | 96 | > 100 | > 100 | – | > 100 | – | – | – |
| COc1ncnc2c1ccn2[C@H]1O[C@H](CO)[C@@H](O)[C@@]1(C)F | > 10 | > 10 | > 100 | > 100 | > 100 | ≥ 100 | – | ≥ 100 | – | – | – |
| CNc1ncnc2c1c(F)cn2[C@H]1O[C@H](CO)[C@@H](O)[C@@]1(C)F | – | > 10 | > 100 | > 100 | > 100 | > 100 | – | – | – | – | – |
| CCc1cn([C@H]2O[C@H](CO)[C@@H](O)[C@@]2(C)F)c2ncnc(N)c12 | > 10 | > 10 | > 100 | > 100 | > 100 | 95.5 | > 10 | – | – | – | – |
| C[C@@]1(F)[C@H](O)[C@@H](CO)O[C@H]1n1cc(C#Cc2ccccc2)c2c(N)ncnc21 | < 10 | < 10 | 45.7 | 11.6 | 41.1 | 10.7 | – | 31.1 | Toxic | Active | – |
| C[C@@]1(F)[C@H](O)[C@@H](CO)O[C@@H]1n1ccc2c(N)nc(N)nc21 | – | > 10 | > 100 | > 100 | > 100 | > 100 | – | > 100 | – | – | – |
| C[C@@]1(F)[C@H](O)[C@@H](CO)O[C@H]1n1ccc2c(N)ncnc21 | > 10 | > 10 | > 100 | > 100 | > 100 | > 100 | > 10 | > 100 | – | – | – |
| C[C@@]1(F)[C@H](O)[C@@H](CO)O[C@H]1n1cc(Cl)c2c(N)ncnc21 | > 10 | < 10 | > 100 | > 100 | 18.5 | 82.4 | > 10 | – | – | – | – |
| CCOC(=O)[C@H](C)NP(=O)(OC[C@H]1O[C@@H](n2cc(I)c3c(N)nc(N)nc32)[C@](C)(F)[C@@H]1O)Oc1ccccc1 (stereo not given in full) | > 10 | > 10 | 65.1 | > 100 | 67.4 | 26.7 | > 10 | > 100 | – | – | – |
| C=Cc1cn([C@@H]2O[C@H](CO)[C@@H](O)[C@@]2(C)F)c2ncnc(N)c12 | 4.5 | 1.8 | 10.1 | 3.5 | 4.8 | 14.7 | 7.6 | 44.8 | – | – | – |
| C[C@@]1(F)[C@H](O)[C@@H](CO)O[C@@H]1n1cc(C#Cc2ccccc2)c2c(N)ncnc21 | > 10 | > 10 | 51.3 | 15.7 | 40.8 | 7.7 | > 10 | 38 | – | inactive | – |
| COc1ncnc2c1ccn2[C@@H]1O[C@H](CO)[C@@H](O)[C@@]1(C)F | – | > 10 | > 100 | > 100 | > 100 | 24.8 | > 10 | 85.6 | – | – | – |
| COC(=O)/C=C/c1cn([C@@H]2O[C@H](CO)[C@@H](O)[C@@]2(C)F)c2ncnc(N)c12 | – | > 10 | > 100 | > 100 | > 100 | > 100 | > 10 | > 100 | – | – | – |
| CNc1ncnc2c1c(F)cn2[C@@H]1O[C@H](CO)[C@@H](O)[C@@]1(C)F | > 10 | > 10 | > 100 | > 100 | > 100 | > 100 | > 10 | > 100 | – | – | – |

| SMILES | CC50 (Huh-7) [µM] | EC50 (Hepatitis C virus) [µM] | IC50 (Vero) [µM] | IC50 (CCRF-CEM) [µM] | IC50 (PBMC) [µM] | EC50 [1] [µM] | EC90 (Hepatitis C virus) [µM] | EC90 [1] [µM] | Activity (HepG2) | Activity (Hepatitis B virus) | CC50 at 96 h [2] [µM] |
| --- | --- | --- | --- | --- | --- | --- | --- | --- | --- | --- | --- |
| C[C@@]1(F)[C@H](O)[C@@H](CO)O[C@H]1n1cc(Br)c2c(N)ncnc21 | < 10 | < 10 | 53.1 | 50.5 | 74.2 | > 100 | > 10 | > 100 | – | – | – |
| C[C@@]1(F)[C@H](O)[C@@H](CO)O[C@@H]1n1cc(I)c2c(N)nc(N)nc21 | – | > 10 | > 100 | > 100 | > 100 | > 100 | – | > 100 | – | – | – |
| C#Cc1cn([C@H]2O[C@H](CO)[C@@H](O)[C@@]2(C)F)c2ncnc(N)c12 | > 10 | < 10 | > 100 | > 100 | > 100 | 95.2 | > 10 | – | – | – | – |
| C[C@@]1(O)[C@H](O)[C@@H](CO)O[C@H]1n1ccc(N)nc1=O | > 10 | 2.8 | > 100 | 54.4 | 47.4 | 47.5 | 9.6 | 100 | – | – | – |
| CCOC(=O)[C@H](C)NP(=O)(OC[C@H]1O[C@@H](n2cc(I)c3c(N)ncnc32)[C@](C)(F)[C@@H]1O)Oc1ccccc1 (stereo not given in full) | > 10 | > 10 | 17.8 | 13.5 | 17.4 | 58.1 | > 10 | > 100 | – | – | – |
| C#Cc1cn([C@@H]2O[C@H](CO)[C@@H](O)[C@@]2(C)F)c2ncnc(N)c12 | – | < 10 | > 100 | > 100 | 94.1 | 59.1 | – | > 100 | – | – | – |
| C#Cc1cn([C@@H]2O[C@H](CO)[C@@H](O)[C@@]2(C)F)c2nc(N)nc(N)c12 | – | > 10 | > 100 | > 100 | > 100 | 84.4 | – | > 100 | – | – | – |
| C[C@@]1(F)[C@H](O)[C@@H](CO)O[C@H]1n1cc(I)c2c(N)ncnc21 | – | 1.1 | 21.4 | 24 | 53.2 | 94 | > 33 | > 100 | – | – | 10.4 |
| CCOC(=O)[C@H](C)NP(=O)(OC[C@H]1O[C@@H](n2cc(F)c3c(N)ncnc32)[C@](C)(F)[C@@H]1O)Oc1ccccc1 (stereo not given in full) | > 10 | > 10 | > 100 | > 100 | > 100 | 39.4 | > 10 | 98.8 | – | – | – |
| C[C@@]1(F)[C@H](O)[C@@H](CO)O[C@@H]1n1cc(I)c2c(N)ncnc21 | – | 7 | 65.9 | 40.9 | > 100 | > 100 | 24.9 | > 100 | Toxic | Active | > 33 |
| C[C@@]1(F)[C@H](O)[C@@H](CO)O[C@@H]1n1ccc2c(N)ncnc21 | – | > 10 | > 100 | > 100 | > 100 | > 100 | – | – | – | – | – |
| COC(=O)/C=C/c1cn([C@H]2O[C@H](CO)[C@@H](O)[C@@]2(C)F)c2ncnc(N)c12 | > 10 | > 10 | > 100 | > 100 | > 100 | 0.71 | – | 9.5 | – | inactive | – |
| C#Cc1cn([C@H]2O[C@H](CO)[C@@H](O)[C@@]2(C)F)c2nc(N)nc(N)c12 | > 10 | > 10 | 61.7 | 26.5 | 54 | 7.1 | > 10 | 59.1 | – | inactive | – |
| C[C@@]1(F)[C@H](O)[C@@H](CO)O[C@H]1n1cc(I)c2c(N)nc(N)nc21 | > 10 | > 10 | 62.8 | 85.4 | 72.9 | 99.5 | > 10 | – | – | – | – |
| C[C@@]1(F)[C@H](O)[C@@H](CO)O[C@H]1n1cc(F)c2c(N)ncnc21 | – | > 10 | > 100 | > 100 | > 100 | > 100 | > 10 | > 100 | – | – | – |
| C[C@@]1(F)[C@H](O)[C@@H](CO)O[C@@H]1n1cc(F)c2c(N)ncnc21 | > 10 | > 10 | > 100 | 8.1 | > 100 | > 100 | – | – | – | – | – |
| CCc1cn([C@@H]2O[C@H](CO)[C@@H](O)[C@@]2(C)F)c2ncnc(N)c12 | – | < 10 | > 100 | > 100 | 20.7 | 19 | – | > 100 | – | – | – |
